Test results taken from ChEMBL document CHEMBL1144873, “An orally bioavailable oxime ether capsid binder with potent activity against human rhinovirus” (J Med Chem, 2003).
Values after ≈ are worked out from the molar mass of the structure shown.

How the values were obtained:
rhinovirus A2 [1] = assay: Anti-HRV activity against HRV-2 strain; assay type: functional, organism-based, human rhinovirus type 2; conditions: Rhinovirus A
Human rhinovirus 1A = assay: Anti-HRV activity against HRV-1A strain; assay type: functional, organism-based, human rhinovirus type 1
Outline: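 Cell-culture cytopathic effect (CPE) inhibition assay adapted from a microplate tissue-culture method. Each test was run in duplicate. EC50 was read both visually and by dye uptake. Results varied by generally no more than one dilution between duplicate runs and between read-out methods.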

KB [2] = assay: (§1) Cellular toxicity in KB cells; assay type: functional; conditions: Homo sapiens
MRC5 = assay: Cellular toxicity in MRC-5 cells; assay type: functional; conditions: Homo sapiens
rhinovirus B14 [3] = assay: Anti-HRV activity against HRV-14 strain; assay type: functional, organism-based, human rhinovirus type 14; conditions: Rhinovirus B
KB [4] = assay: as §1; assay type: functional; conditions: Homo sapiens; remark: listed apart in the source
rhinovirus B14 [5] = assay: Anti-HRV activity against HRV serotype 14; assay type: functional, organism-based, human rhinovirus type 14; conditions: Rhinovirus B
rhinovirus A15 = assay: Anti-HRV activity against HRV serotype 15; assay type: functional, organism-based; conditions: Rhinovirus A
rhinovirus A16 = assay: Anti-HRV activity against HRV serotype 16; assay type: functional, organism-based; conditions: Rhinovirus A
rhinovirus A2 [6] = assay: Anti-HRV activity against HRV serotype 2; assay type: functional, organism-based, human rhinovirus type 2; conditions: Rhinovirus A
rhinovirus A29 = assay: Anti-HRV activity against HRV serotype 29; assay type: functional, organism-based; conditions: Rhinovirus A
rhinovirus A39 = assay: Anti-HRV activity against HRV serotype 39; assay type: functional, organism-based; conditions: Rhinovirus A
rhinovirus A45 = assay: Anti-HRV activity against HRV serotype 45; assay type: functional, organism-based; conditions: Rhinovirus A
rhinovirus A51 = assay: Anti-HRV activity against HRV serotype 51; assay type: functional, organism-based; conditions: Rhinovirus A
rhinovirus A59 = assay: Anti-HRV activity against HRV serotype 59; assay type: functional, organism-based; conditions: Rhinovirus A
rhinovirus A63 = assay: Anti-HRV activity against HRV serotype 63; assay type: functional, organism-based; conditions: Rhinovirus A
rhinovirus B70 = assay: Anti-HRV activity against HRV serotype 70; assay type: functional, organism-based; conditions: Rhinovirus B
rhinovirus B72 = assay: Anti-HRV activity against HRV serotype 72; assay type: functional, organism-based; conditions: Rhinovirus B
rhinovirus A85 = assay: Anti-HRV activity against HRV serotype 85; assay type: functional, organism-based; conditions: Rhinovirus A
rhinovirus B86 = assay: Anti-HRV activity against HRV serotype 86; assay type: functional, organism-based; conditions: Rhinovirus B
rhinovirus A89 = assay: Anti-HRV activity against HRV serotype 89; assay type: functional, organism-based, human rhinovirus type 89; conditions: Rhinovirus A
rhinovirus A9 = assay: Anti-HRV activity against HRV serotype 9; assay type: functional, organism-based; conditions: Rhinovirus A
Human rhinovirus sp. = assay: Percent inhibition of 100 HRV strains by the compound at a concentration of 0.064 ug/ml; assay type: functional
KB [7] = assay: Cellular toxicity against KB cells in HRV-14 strain; assay type: functional; conditions: Homo sapiens

Structure (SMILES)	EC50 (rhinovirus A2 [1]) [µg/mL]	EC50 (Human rhinovirus 1A) [µg/mL]	CC50 (KB [2]) [µg/mL]	CC50 (MRC5) [µg/mL]	EC50 (rhinovirus B14 [3]) [µg/mL]	CC50 (KB [4]) [µg/mL]	other results
CCC/N=C/c1ccc(OCCC2CCN(c3ccc(Cl)nn3)CC2)cc1	6 (≈ 15.5 µM)	4.12 (≈ 10.6 µM)	30 (≈ 77.5 µM)	> 50			
CCO/N=C/c1ccc(OCCC2CCN(c3ccc(Cl)nn3)CC2)cc1		< 0.16		> 50	0.002 (≈ 0.00514 µM)	0.8 (≈ 2.06 µM)	
O=Cc1ccc(OCCC2CCN(c3ccc(Cl)nn3)CC2)cc1	2 (≈ 5.78 µM)	9.72 (≈ 28.1 µM)	20 (≈ 57.8 µM)	> 50			
CN/N=C/c1ccc(OCCC2CCN(c3ccc(Cl)nn3)CC2)cc1	2 (≈ 5.35 µM)	1.01 (≈ 2.7 µM)	10 (≈ 26.7 µM)	> 50			
CCO/N=C(\C)c1ccc(OCCC2CCN(c3ccc(C)nn3)CC2)cc1	0.01 (≈ 0.0261 µM)		> 1		0.004 (≈ 0.0105 µM)	> 1	
CC(C)O/N=C/c1ccc(OCCC2CCN(c3ccc(Cl)nn3)CC2)cc1	0.02 (≈ 0.0496 µM)		1 (≈ 2.48 µM)		0.018 (≈ 0.0447 µM)	0.7 (≈ 1.74 µM)	
CCCO/N=C/c1ccc(OCCC2CCN(c3ccc(Cl)nn3)CC2)cc1	0.004 (≈ 0.00993 µM)		> 1		0.01 (≈ 0.0248 µM)	0.4 (≈ 0.993 µM)	
Cc1ccc(N2CCC(CCOc3ccc(/C=N/O)cc3)CC2)nn1	> 0.25		> 0.25		0.062 (≈ 0.182 µM)	> 0.25	
CCOC(=O)c1ccc(OCCC2CCN(c3ccc(Cl)nn3)CC2)cc1	< 0.05	< 0.16	50 (≈ 128 µM)	> 50			
Clc1ccc(N2CCC(CCOc3ccc(/C=N/OCc4ccccc4)cc3)CC2)nn1	0.9 (≈ 2 µM)		0.6 (≈ 1.33 µM)		0.4 (≈ 0.887 µM)	0.6 (≈ 1.33 µM)	
CO/N=C(\C)c1ccc(OCCC2CCN(c3ccc(C)nn3)CC2)cc1	0.08 (≈ 0.217 µM)		> 1		0.023 (≈ 0.0624 µM)	> 1	
CO/N=C/c1ccc(OCCC2CCN(c3ccc(C)nn3)CC2)cc1	0.15 (≈ 0.423 µM)		> 1		0.004 (≈ 0.0113 µM)	> 1	
CC/C(=N\OC)c1ccc(OCCC2CCN(c3ccc(Cl)nn3)CC2)cc1	0.4 (≈ 0.993 µM)		> 1		0.2 (≈ 0.496 µM)	0.6 (≈ 1.49 µM)	
CCC(=O)c1ccc(OCCC2CCN(c3ccc(Cl)nn3)CC2)cc1	0.6 (≈ 1.6 µM)	< 0.16	7 (≈ 18.7 µM)	> 50			
NNC(=O)c1ccc(OCCC2CCN(c3ccc(Cl)nn3)CC2)cc1	4 (≈ 10.6 µM)	8.52 (≈ 22.7 µM)	20 (≈ 53.2 µM)	> 50			
C=CCO/N=C/c1ccc(OCCC2CCN(c3ccc(Cl)nn3)CC2)cc1	0.006 (≈ 0.015 µM)		0.5 (≈ 1.25 µM)		0.006 (≈ 0.015 µM)	0.4 (≈ 0.998 µM)	
CC(C)S(=O)(=O)n1c(N)nc2ccc(/C(=N/O)c3ccccc3)cc21 [ENVIROXIME]	0.009 (≈ 0.0251 µM)		2 (≈ 5.58 µM)				
CCOC(=O)c1ccc(OCCC2CCN(c3ccc(C)nn3)CC2)cc1 [PIRODAVIR]		< 0.16		> 50	0.0016 (≈ 0.00433 µM)		EC50 (rhinovirus B14 [5]): 0.00365 µg/mL (≈ 0.00988 µM); EC50 (rhinovirus A15): 0.00702 µg/mL (≈ 0.019 µM); EC50 (rhinovirus A16): 0.0152 µg/mL (≈ 0.0412 µM); EC50 (rhinovirus A2 [6]): 0.00277 µg/mL (≈ 0.0075 µM); EC50 (rhinovirus A29): 0.00374 µg/mL (≈ 0.0101 µM); EC50 (rhinovirus A39): 0.0018 µg/mL (≈ 0.00487 µM); EC50 (rhinovirus A45): > 5 µg/mL; EC50 (rhinovirus A51): 0.00521 µg/mL (≈ 0.0141 µM); EC50 (rhinovirus A59): 0.00437 µg/mL (≈ 0.0118 µM); EC50 (rhinovirus A63): 0.00083 µg/mL (≈ 0.00225 µM); EC50 (rhinovirus B70): 0.00214 µg/mL (≈ 0.00579 µM); EC50 (rhinovirus B72): 0.0348 µg/mL (≈ 0.0941 µM); EC50 (rhinovirus A85): 0.00472 µg/mL (≈ 0.0128 µM); EC50 (rhinovirus B86): 0.00956 µg/mL (≈ 0.0259 µM); EC50 (rhinovirus A89): 0.0057 µg/mL (≈ 0.0154 µM); EC50 (rhinovirus A9): 0.00205 µg/mL (≈ 0.00555 µM); inhibition at 0.064 µg/mL (Human rhinovirus sp.): 80%; CC50 (KB [7]): > 1 µg/mL
Cc1cc(CCCOc2c(C)cc(-c3noc(C(F)(F)F)n3)cc2C)on1 [PLECONARIL]							EC50 (rhinovirus B14 [5]): 0.0313 µg/mL (≈ 0.0821 µM); EC50 (rhinovirus A15): 0.0698 µg/mL (≈ 0.183 µM); EC50 (rhinovirus A16): 0.108 µg/mL (≈ 0.283 µM); EC50 (rhinovirus A2 [6]): 0.0265 µg/mL (≈ 0.0694 µM); EC50 (rhinovirus A29): 0.0454 µg/mL (≈ 0.119 µM); EC50 (rhinovirus A39): 0.0449 µg/mL (≈ 0.118 µM); EC50 (rhinovirus A45): 1.91 µg/mL (≈ 5 µM); EC50 (rhinovirus A51): 0.0304 µg/mL (≈ 0.0797 µM); EC50 (rhinovirus A59): 0.387 µg/mL (≈ 1.02 µM); EC50 (rhinovirus A63): 0.0623 µg/mL (≈ 0.163 µM); EC50 (rhinovirus B70): 0.0539 µg/mL (≈ 0.141 µM); EC50 (rhinovirus B72): 0.469 µg/mL (≈ 1.23 µM); EC50 (rhinovirus A85): 0.034 µg/mL (≈ 0.0892 µM); EC50 (rhinovirus B86): 0.07 µg/mL (≈ 0.184 µM); EC50 (rhinovirus A89): 0.0293 µg/mL (≈ 0.0769 µM); EC50 (rhinovirus A9): 0.0372 µg/mL (≈ 0.0974 µM)
